Activity calls are given as the source filed them. No cut-off for these calls is given here.
Experiments:
HeLa [1] = assay: Binding affinity to ADAM10 5'-UTR RNA QGRS (unknown origin) transfected in human HeLa cells assessed as increase in luciferase mRNA expression at 0.5 to 2.5 uM after 24 hrs by RT-PCR method; type: cell-based
[2] = Binding affinity to ADAM10 A10-mutant RNA QGRS (unknown origin) by surface plasmon resonance method
[3] = biological target: T1, Disintegrin and metalloproteinase domain-containing protein 10 (Homo sapiens) (UniProt O14672); assay: Activation of human recombinant ADAM10 assessed as increase in enzyme activity at 0.25 to 4 uM pre-incubated for 20 mins before fluorogenic alpha-secretase substrate addition and measured 1 hr post substrate addition by monochromator-based multimode microplate reader based method
T1 sequence (whole entry): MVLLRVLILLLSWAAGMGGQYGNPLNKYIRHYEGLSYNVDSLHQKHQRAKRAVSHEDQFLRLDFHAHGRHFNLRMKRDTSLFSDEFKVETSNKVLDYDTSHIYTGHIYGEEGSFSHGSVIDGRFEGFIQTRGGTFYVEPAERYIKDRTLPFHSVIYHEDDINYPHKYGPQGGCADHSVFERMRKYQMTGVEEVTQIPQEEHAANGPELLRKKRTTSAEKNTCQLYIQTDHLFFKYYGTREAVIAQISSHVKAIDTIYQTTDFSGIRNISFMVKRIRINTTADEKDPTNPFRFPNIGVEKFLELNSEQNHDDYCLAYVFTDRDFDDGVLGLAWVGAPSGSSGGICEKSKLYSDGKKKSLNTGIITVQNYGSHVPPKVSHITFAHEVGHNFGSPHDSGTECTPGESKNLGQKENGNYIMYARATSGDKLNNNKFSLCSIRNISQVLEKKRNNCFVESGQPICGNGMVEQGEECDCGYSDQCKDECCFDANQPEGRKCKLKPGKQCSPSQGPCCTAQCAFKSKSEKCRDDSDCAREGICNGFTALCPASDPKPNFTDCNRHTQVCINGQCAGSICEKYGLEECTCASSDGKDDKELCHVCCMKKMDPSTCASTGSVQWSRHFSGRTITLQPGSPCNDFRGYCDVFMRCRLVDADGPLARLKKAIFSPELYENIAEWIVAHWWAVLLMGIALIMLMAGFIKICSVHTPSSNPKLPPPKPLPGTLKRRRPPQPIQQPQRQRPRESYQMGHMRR
How it was run: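 Recombinant human ADAM10 (50 ng total protein per sample) preincubated 20 min with 0, 0.25, 0.5, 1, 2, 4 μM compound. Then 2× reaction buffer added (50 μM Tris, 4 μM ZnCl2, 0.01% Brij-35, pH 9.0) with 20 μM fluorogenic α-secretase substrate. Incubated 1 h at 37 °C in the dark; fluorescence read at ex 340/em 490 nm.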

HeLa [4] = assay: Binding affinity to ADAM10 5'-UTR mutant RNA QGRS (unknown origin) transfected in human HeLa cells assessed as increase in ADAM10 translation efficiency at 2.5 uM after 24 hrs by Renilla/firefly dual luciferase reporter assay; type: cell-based
How it was run: (§1)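 HeLa cells transfected with 0.8 μg 5′UTR-Wt or 5′UTR-Mut dual-luciferase plasmid. After 12 h, incubated 24 h with 0, 0.5, 1 or 2.5 μM compound. Renilla luciferase normalized to firefly and expressed relative to the ligand-free control; mean ± SD of three independent experiments, each in triplicate.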

HeLa [5] = assay: Binding affinity to ADAM10 5'-UTR mutant RNA QGRS (unknown origin) transfected in human HeLa cells assessed as increase in ADAM10 translation efficiency at 1 uM after 24 hrs by Renilla/firefly dual luciferase reporter assay; type: cell-based; how it was run: as §1
[6] = Binding affinity to ADAM10 A10-RNA QGRS (unknown origin) by microscale thermophoresis method
HEK-APP [7] = assay: Binding affinity to ADAM10 A10-RNA QGRS (unknown origin) transfected in HEK-APP cells assessed as increase in ADAM10 protein expression at 0.75 uM after 48 hrs by Western blotting method; type: cell-based
How it was run: (§2)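 HEK-APP cells (DMEM, 10% FBS, 2 mM glutamine, 0.2 mg/mL G418) treated with 0, 0.5, 0.75, 1 or 1.5 μM compound for 48 h. Lysates in Tris/NaCl/EDTA/1% Triton buffer immunoblotted for ADAM10, APP and β-actin; conditioned medium blotted for sAPPα. Signal by densitometry, normalized to β-actin, relative to blank control; mean ± SD, three independent experiments.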

HEK293 = assay: Reduction in Abeta40 protein production in APP expressing HEK cells at 0.75 uM after 48 hrs by ELISA method; type: functional, Homo sapiens; parameters: scale not given: the % may be the effect or the level left
How it was run: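 HEK-APP cells treated 48 h with increasing compound concentrations (0.75, 1, 1.5 μM). Secreted Aβ40 in equal amounts of conditioned medium quantified by sandwich ELISA. Values expressed relative to blank control; mean ± SD of three independent experiments.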

HeLa [8] = assay: Binding affinity to ADAM10 A10-RNA QGRS (unknown origin) transfected in human HeLa cells assessed as increase in ADAM10 translation efficiency at 2.5 uM after 24 hrs by Renilla/firefly dual luciferase reporter assay; type: cell-based
How it was run: (§3)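 HeLa cells transfected with 0.8 μg A10-Wt, A10-Mut or A10-Del plasmid (G-quadruplex motif upstream of Renilla in psiCHECK-2). Screening: 24 h at a single 2 μM concentration. Follow-up: plasmid for 12 h, then 0, 0.5, 1 or 2.5 μM for 24 h. Renilla normalized to firefly, relative to untreated control; mean ± SD of three independent measurements.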

[9] = Effect on secondary structure of ADAM10 A10-RNA QGRS (unknown origin) by CD spectroscopy
HEK-APP [10] = assay: Binding affinity to ADAM10 A10-RNA QGRS (unknown origin) transfected in HEK-APP cells assessed as increase in ADAM10 protein expression at 0.5 uM after 48 hrs by Western blotting method; type: cell-based; how it was run: as §2
HeLa [11] = assay: Binding affinity to ADAM10 5'-UTR mutant RNA QGRS (unknown origin) transfected in human HeLa cells assessed as increase in luciferase mRNA expression at 0.5 to 2.5 uM after 24 hrs by RT-PCR method; type: cell-based
HeLa [12] = assay: Binding affinity to ADAM10 A10-mutant RNA QGRS (unknown origin) transfected in human HeLa cells assessed as increase in ADAM10 translation efficiency at 0.5 to 2.5 uM after 24 hrs by Renilla/firefly dual luciferase reporter assay; type: cell-based; how it was run: as §3
HeLa [13] = assay: Binding affinity to ADAM10 5'-UTR RNA QGRS (unknown origin) transfected in human HeLa cells assessed as increase in ADAM10 translation efficiency at 1 uM after 24 hrs by Renilla/firefly dual luciferase reporter assay; type: cell-based; how it was run: as §1
HeLa [14] = assay: Binding affinity to N-Ras RNA QGRS (unknown origin) transfected in human HeLa cells assessed as increase in ADAM10 translation efficiency at 2.5 uM after 24 hrs by Renilla/firefly dual luciferase reporter assay; type: cell-based
How it was run: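 HeLa cells carrying luciferase reporter plasmids with the N-Ras, Bcl-2 or VEGF 5′-UTR quadruplex (or its mutant) treated with compound up to 2.5 μM for 24 h. Renilla/firefly luciferase activity then measured.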

Compound: CCn1c2ccccc2c2cc(/C=C/c3cc(N4CCN(C)CC4)c4ccccc4[n+]3C)ccc21.[I-]
- Activity (HeLa [1]): inactive
- Kd [2]: 700 mM
- Activity [3]: Active
- Activity (HeLa [4]): inactive
- Activity (HeLa [5]): inactive
- Kd [6]: 0.0049 mM
- Activity (HEK-APP [7]): 55.1%
- Activity (HEK293): 7.7%
- Activity (HeLa [8]): 87.3%
- Activity [9]: inactive
- Activity (HEK-APP [10]): 20.2%
- Activity (HeLa [11]): inactive
- Activity (HeLa [12]): inactive
- Activity (HeLa [13]): 22.5%
- Activity (HeLa [14]): 20%

Source: ChEMBL document CHEMBL3425405, “Discovery of Small Molecules for Up-Regulating the Translation of Antiamyloidogenic Secretase, a Disintegrin and Metalloproteinase 10 (ADAM10), by Binding to the G-Quadruplex-Forming Sequence in the 5' Untranslated Region (UTR) of Its mRNA” (J Med Chem, 2015)
